According to ChEMBL document CHEMBL1795212, “Synthesis and in vitro antimalarial activity of tetraoxane-amine/amide conjugates” (Eur J Med Chem, 2011):

How the values were obtained:
Vero = assay: Cytotoxicity against african green monkey Vero cells at 12.5 uM; type: cell-based; conditions: chlorocebus sabaeus
In short: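 Mammalian kidney Vero cells screened in vitro for cytotoxicity, in parallel with the antimalarial screen, up to a highest concentration of 12.5.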

Plasmodium falciparum [1] = assay: Antimalarial activity against Plasmodium falciparum W2 assessed as plasmodial LDH activity after 72 hrs; type: functional, organism-based
In short: (§1)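 P. falciparum D6 (chloroquine-sensitive) and W2 (chloroquine-resistant) clones screened in vitro alongside Vero cytotoxicity, up to a highest concentration of 12.5; IC50 determined.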

[2] = Selectivity index, IC50 for african green monkey Vero cells to IC50 for Plasmodium falciparum W2; type: functional
In short: (§2)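 Selectivity index is the cytotoxicity IC50 in Vero cells divided by the antimalarial IC50 against the stated P. falciparum clone (D6 or W2).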

[3] = Selectivity index, IC50 for african green monkey Vero cells to IC50 for Plasmodium falciparum D6; type: functional; in short: as §2
Plasmodium falciparum [4] = assay: Antimalarial activity against Plasmodium falciparum D6 assessed as plasmodial LDH activity after 72 hrs; type: functional, organism-based; in short: as §1
[5] = Plasmodium falciparum, W2, 72 h, read-out: IC50
[6] = Plasmodium falciparum, D6, 72 h, read-out: IC50

Row | Structure (SMILES) | Activity (Vero) | IC50 (Plasmodium falciparum [1]; [5]) | Ratio IC50 [2] | Ratio IC50 [3] | IC50 (Plasmodium falciparum [4]; [6]) | IC50 (Plasmodium falciparum [1]) | IC50 (Plasmodium falciparum [4])
1 | O=Cc1ccc(C2OOC(c3ccccc3)OO2)cc1 (stereo not given) | Non-toxic | > 17500 nM | >1 | >1.3 | 13200 nM | – | –
2 | Cc1cccc(C2OOC(c3ccc(C=O)cc3)OO2)c1 (stereo not given) | Non-toxic | – | – | – | – | Not Active | Not Active
3 | Cc1ccccc1C1OOC(c2ccc(C=O)cc2)OO1 (stereo not given) | Non-toxic | – | – | – | – | Not Active | Not Active
4 | CCc1ccc(C2OOC(c3ccc(C=O)cc3)OO2)cc1 (stereo not given) | Non-toxic | 5990 nM | >2.6 | >1.4 | 10900 nM | – | –
5 | CC(C)c1ccc(C2OOC(c3ccc(C=O)cc3)OO2)cc1 (stereo not given) | Non-toxic | 3110 nM | >4.9 | >2.2 | 6990 nM | – | –
6 | Cc1ccc(C2OOC(c3ccc(/C=N/C4CCCCC4)cc3)OO2)cc1 (stereo not given) | Non-toxic | 1850 nM | >7 | >6.8 | 1900 nM | – | –
7 | Cc1ccc(C2OOC(c3ccc(/C=N\c4ccccc4)cc3)OO2)cc1 (stereo not given) | Non-toxic | 5530 nM | >2.4 | >1.7 | 7740 nM | – | –
8 | Cc1ccc(C2OOC(c3ccc(/C=N/Cc4ccccc4)cc3)OO2)cc1 (stereo not given) | Non-toxic | 6400 nM | >2 | >2.6 | 4800 nM | – | –
9 | Cc1ccc(C2OOC(c3ccc(/C=N/CCc4ccccc4)cc3)OO2)cc1 (stereo not given) | Non-toxic | 1490 nM | >8.2 | >7.9 | 1540 nM | – | –
10 | Cc1ccc(C2OOC(c3ccc(/C=N\c4ccc(Cl)cc4)cc3)OO2)cc1 (stereo not given) | Non-toxic | 1460 nM | >8.2 | >8.2 | 1460 nM | – | –
11 | Cc1ccc(C2OOC(c3ccc(/C=N\c4ccc(Br)cc4)cc3)OO2)cc1 (stereo not given) | Non-toxic | 4090 nM | >2.6 | >1.4 | 7950 nM | – | –
12 | Cc1ccc(C2OOC(c3ccc(/C=N\c4ccccc4S)cc3)OO2)cc1 (stereo not given) | Non-toxic | 5080 nM | >2.4 | >1.8 | 6860 nM | – | –
13 | Cc1ccc(C2OOC(c3ccc(/C=N\CCO)cc3)OO2)cc1 (stereo not given) | Non-toxic | 2370 nM | >6.1 | >5.1 | 2820 nM | – | –
14 | Cc1ccc(C2OOC(c3ccc(/C=N\N)cc3)OO2)cc1 (stereo not given) | Non-toxic | 1260 nM | >9 | >9 | 2590 nM | – | –
15 | Cc1ccc(C2OOC(c3ccc(CNCc4ccccc4)cc3)OO2)cc1 (stereo not given) | Non-toxic | 3440 nM | >3.7 | >3.7 | 3440 nM | – | –
16 | Cc1ccc(C2OOC(c3ccc(CNCCc4ccccc4)cc3)OO2)cc1 (stereo not given) | Non-toxic | 6390 nM | >1.9 | >1.6 | 7670 nM | – | –
17 | Cc1ccc(C2OOC(c3ccc(CNc4ccccc4S)cc3)OO2)cc1 (stereo not given) | Non-toxic | 1590 nM | >7.6 | >5.5 | 2190 nM | – | –
18 | OCc1ccc(C2OOC(c3ccccc3)OO2)cc1 (stereo not given) | Non-toxic | 1820 nM | >9.5 | >5.6 | 3090 nM | – | –
19 | Cc1ccc(C2OOC(c3ccc(CO)cc3)OO2)cc1 (stereo not given) | Non-toxic | 2420 nM | >6.8 | >9 | 1830 nM | – | –
20 | Cc1cccc(C2OOC(c3ccc(CO)cc3)OO2)c1 (stereo not given) | Non-toxic | 1380 nM | >11.9 | >12.9 | 1280 nM | – | –
21 | Cc1ccccc1C1OOC(c2ccc(CO)cc2)OO1 (stereo not given) | Non-toxic | 1900 nM | >8.7 | >7.7 | 2150 nM | – | –
22 | CCc1ccc(C2OOC(c3ccc(CO)cc3)OO2)cc1 (stereo not given) | Non-toxic | 1090 nM | 14.4 | 9.9 | 1580 nM | – | –
23 | CC(C)c1ccc(C2OOC(c3ccc(CO)cc3)OO2)cc1 (stereo not given) | Non-toxic | 1890 nM | >7.9 | >7.4 | 2020 nM | – | –
24 | Cc1ccc(C2OOC(c3ccc(COS(C)(=O)=O)cc3)OO2)cc1 (stereo not given) | Non-toxic | 8180 nM | >1.6 | >1.7 | 7640 nM | – | –
25 | CCc1ccc(C2OOC(c3ccc(COS(C)(=O)=O)cc3)OO2)cc1 (stereo not given) | Non-toxic | 3940 nM | >3.2 | >2.5 | 4990 nM | – | –

Row | Structure (SMILES) | Activity (Vero) | IC50 (Plasmodium falciparum [1]; [5]) | Ratio IC50 [2] | Ratio IC50 [3] | IC50 (Plasmodium falciparum [4]; [6]) | IC50 (Plasmodium falciparum [1]) | IC50 (Plasmodium falciparum [4])
26 | Cc1ccc(C2OOC(c3ccc(CNc4ccccc4)cc3)OO2)cc1 (stereo not given) | Non-toxic | 1590 nM | >8.2 | >7.1 | 1840 nM | – | –
27 | Cc1ccc(C2OOC(c3ccc(CNc4cccc5ccccc45)cc3)OO2)cc1 (stereo not given) | Non-toxic | – | – | – | – | Not Active | Not Active
28 | Cc1ccc(C2OOC(c3ccc(CN(C)c4ccccc4)cc3)OO2)cc1 (stereo not given) | Non-toxic | 2110 nM | >6 | >8.4 | 1510 nM | – | –
29 | Cc1ccc(NCc2ccc(C3OOC(c4ccc(C)cc4)OO3)cc2)cc1 (stereo not given) | Non-toxic | – | – | – | – | Not Active | Not Active
30 | Cc1ccc(C2OOC(c3ccc(CNc4cccc(C)c4)cc3)OO2)cc1 (stereo not given) | Non-toxic | 2380 nM | >5.3 | >4.8 | 2640 nM | – | –
31 | Cc1ccc(C2OOC(c3ccc(CNc4ccccc4C)cc3)OO2)cc1 (stereo not given) | Non-toxic | – | – | – | – | Not Active | Not Active
32 | Cc1ccc(C2OOC(c3ccc(CNc4c(C)cccc4C)cc3)OO2)cc1 (stereo not given) | Non-toxic | 1450 nM | >8.4 | >8.2 | 1480 nM | – | –
33 | CCc1ccc(NCc2ccc(C3OOC(c4ccc(C)cc4)OO3)cc2)cc1 (stereo not given) | Non-toxic | 2350 nM | >5.2 | >3.7 | 3320 nM | – | –
34 | Cc1ccc(C2OOC(c3ccc(CNc4ccc(C(C)C)cc4)cc3)OO2)cc1 (stereo not given) | Non-toxic | 3200 nM | >3.7 | >4.9 | 2390 nM | – | –
35 | CCCc1ccc(NCc2ccc(C3OOC(c4ccc(C)cc4)OO3)cc2)cc1 (stereo not given) | Non-toxic | 4190 nM | >2.8 | >2.3 | 5670 nM | – | –
36 | Cc1ccc(C2OOC(c3ccc(CNc4ccc(F)cc4)cc3)OO2)cc1 (stereo not given) | Non-toxic | 2350 nM | >5.3 | >6 | 2090 nM | – | –
37 | Cc1ccc(C2OOC(c3ccc(CNc4cccc(F)c4)cc3)OO2)cc1 (stereo not given) | Non-toxic | 1830 nM | >6.8 | >5.1 | 2460 nM | – | –
38 | Cc1ccc(C2OOC(c3ccc(CNc4ccccc4F)cc3)OO2)cc1 (stereo not given) | Non-toxic | 1830 nM | >6.8 | >6.6 | 1880 nM | – | –
39 | Cc1ccc(C2OOC(c3ccc(CNc4ccc(Cl)cc4)cc3)OO2)cc1 (stereo not given) | Non-toxic | 1700 nM | >7 | >6.8 | 1790 nM | – | –
40 | Cc1ccc(C2OOC(c3ccc(CNc4cccc(Cl)c4)cc3)OO2)cc1 (stereo not given) | Non-toxic | – | – | – | – | Not Active | Not Active
41 | Cc1ccc(C2OOC(c3ccc(CNc4ccccc4Cl)cc3)OO2)cc1 (stereo not given) | Non-toxic | 2760 nM | >4.3 | >4.8 | 2510 nM | – | –
42 | Cc1ccc(C2OOC(c3ccc(CNc4cc(Cl)c(Cl)cc4Cl)cc3)OO2)cc1 (stereo not given) | Non-toxic | 6420 nM | >1.6 | >1.2 | 8570 nM | – | –
43 | CCc1ccc(C2OOC(c3ccc(C(=O)O)cc3)OO2)cc1 (stereo not given) | Non-toxic | – | – | – | – | Not Active | Not Active
44 | Cc1ccc(C2OOC(c3ccc(C(=O)NCCO)cc3)OO2)cc1 (stereo not given) | Non-toxic | – | – | – | – | Not Active | Not Active
45 | Cc1ccc(C2OOC(c3ccc(C(=O)NCCCO)cc3)OO2)cc1 (stereo not given) | Non-toxic | – | – | – | – | Not Active | Not Active
46 | Cc1ccc(C2OOC(c3ccc(C(=O)NCCCCCCO)cc3)OO2)cc1 (stereo not given) | Non-toxic | – | – | – | – | Not Active | Not Active
47 | CCCCNC(=O)c1ccc(C2OOC(c3ccc(C)cc3)OO2)cc1 (stereo not given) | Non-toxic | – | – | – | – | Not Active | Not Active
48 | CCCCCNC(=O)c1ccc(C2OOC(c3ccc(CC)cc3)OO2)cc1 (stereo not given) | Non-toxic | – | – | – | – | Not Active | Not Active
49 | Cc1ccc(C2OOC(c3ccc(C=O)cc3)OO2)cc1 (stereo not given) | Non-toxic | – | – | – | – | Not Active | Not Active
50 | CCN(CC)CCCC(C)Nc1ccnc2cc(Cl)ccc12 (stereo not given) [CHLOROQUINE] | Non-toxic | – | – | – | – | – | –
